Test [1] can be described thus: inhibitors of TNFa-induced NFkB p65 translocation, primary screen, imaging, HUVEC, MLSMR starter and 10KST1 sets (AID 438;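 active = inhibition above 20% together with a positive visual image hit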;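 also: compound added about 3h40 before a 20 min TNFalpha stimulation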;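 as to inhibition: signal is the nuclear over cytoplasmic p65 intensity ratio per well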). As to conditions: HUVEC TNFa-induced p65 nuclear translocation; cell count: measured here: nuclei count (cytotoxicity indicator), at 2.08 µM; inhibition: at 2 µM, stronger effect = higher value, 0% TNFa-plus-vehicle, 100% no-TNFa wells.
A short description of test [2]: inhibitors of E-selectin induction by TNFa, primary screen, imaging, HUVEC, immunofluorescence, MLSMR starter and 10KST1 sets (AID 487;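 active = visually confirmed hit in the image check and inhibition above 20%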;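 as to inhibition: signal is fraction of cell area covered by stained E-selectin grains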;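 as to nuclei count: 100% = median nuclei count of all wells on the same plate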). As to conditions: HUVEC TNFalpha-induced E-selectin immunofluorescence imaging, at 2 µM; inhibition: stronger effect = higher value; nuclei count: measured here: cell number, toxicity.
The nature of test [3]: DUSP6 inhibitors restoring Erk phosphorylation by chemical complementation, primary imaging in DUSP6-transfected HeLa (AID 609).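 As to inhibition: phospho-Erk level distribution per well compared with pooled transfected vehicle control wells.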 The following applies: HeLa MKP-3 transfected, phospho-Erk imaging KS statistic, at 10 µM, cells stimulated with TPA for 15 min.
Test [4] has as its target Dual specificity protein phosphatase 6 (Homo sapiens) (UniProt Q16828). The test is described as above. As to conditions: HeLa MKP-3 transfected, phospho-Erk imaging KS statistic; at 10 µM; stronger effect = higher value; cells stimulated with TPA for 15 min.
Test [5] has as its target Voltage-gated potassium channel subunit beta-2 (Rattus norvegicus) (UniProt P62483). Kind of test: KvBeta enzyme negative modulators, primary screen, biochemical, NADPH fluorescence (AID 622;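 active = fluorescence slope higher than the sample average by over 3 SD, cut at about -0.22 in these data, passing the limit was not always enough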;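 also: slope of raw intensity against log time taken from 70 to 1610 s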). The following applies: recombinant KvBeta, 4-cyanobenzaldehyde reduction, at 10 µM, stronger effect = higher value.
For test [6] the target is unchanged. Put plainly: KvBeta positive modulators, primary screen, biochemical, NADPH fluorescence (AID 623;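 active = NADPH fluorescence slope more negative than the mean of all samples by about 3 SD, 99.7% confidence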;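 also: fluorescence intensity change per second fitted from 20 to 320 s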). The following applies: Recombinant KvBeta, NADPH fluorescence decrease slope, 10 min; at 10 µM; stronger effect = lower value.
Test [7] deals with Muscarinic acetylcholine receptor M4 (Homo sapiens) (UniProt P08173). Kind of test: compounds altering M4/GIRK thallium flux, either direction, primary screen, M4 allosteric agonist project, cell-based, HEK293 M4/GIRK, BTC-AM (AID 625;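 active = fluorescence slope after compound addition differing from the mean of all tested samples at 99.7% confidence, mostly higher but some lower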;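 also: thallium influx through GIRK channels coupled to M4 in HEK293 cells with BTC-AM dye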). The following applies: at 10 µM, actives lie on both sides. A digest of the protocol:
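System: HEK293 cells with M4 receptor and GIRK channels | Incubation: Cells overnight at 37 °C, BTC-AM loading 1 h, reads 2 min total | Technique: Kinetic BTC-AM fluorescence sampled at 1 Hz, 10 s pre-addition baseline | Measure: Post-addition slope, 15–24 s, of baseline-normalized fluorescence | Control set: Carbachol positive, DMSO negative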

Test [8] is described as follows: inhibitors of larval lipid processing in zebrafish, primary screen, whole organism, PED6 fluorescence, gall bladder and intestine (AID 686;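 active = a full or partial loss of lipid-probe fluorescence in the fish gall bladder, intestine or both, judged by eye; inactive = no fluorescence loss, or compound toxic to the fish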;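 also: larvae 5 to 7 days old with five fish per well; signal comes from phospholipase A2 cleavage of quenched PED6 carried via bile; overnight exposure to compound and PED6 before scoring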). The following applies: Zebrafish larvae PED6 lipid processing, fluorescence scoring; screened at 20 µM (by protocol). Summed up:
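Test system – live zebrafish larvae aged 5-7 days, whole organism · Buffer or medium – E3 fish medium · Reagent – quenched phospholipase substrate PED6, 100 nM final, ingested by larvae · Doses – 20 µM single dose · Incubation – overnight compound and PED6 incubation · Technique – visual fluorescence microscopy scoring of gall bladder, gut · Read-out basis – visual per-well fluorescence inhibition score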

Test [9] can be described thus: inhibitors of Chlamydomonas gravitaxis, primary screen, whole organism, Chlamydomonas reinhardtii, WT vs cilia-less mutant, absorbance, 96-well (AID 463189;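 active = inhibition at or above 50% relative to wild type and mutant plate controls; inactive = inhibition below 50%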;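 also: 0% = wild type cc124 cells in DMSO and 100% = ciliumless bld1 mutant cells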). The following applies: OD600 absorbance, 2 days, at 10 µM, stronger effect = higher value.
[10] abbreviates: measured here: cell density z-score.
Setting [11] is: measured here: nuclear c-Myc green intensity z-score.
The mark [12] stands for this setting: measured here: nuclear pErk red intensity z-score, stronger effect = higher value.

Active and inactive are the calls of the source.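 The calls were made as follows, unless noted: active = compounds giving at least 50% inhibition in the cell-based MKP-3 phosphatase rescue imaging test; inactive = the rest.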

Dual specificity protein phosphatase 6 (Homo sapiens), sequence (Q16828 whole entry, looked up): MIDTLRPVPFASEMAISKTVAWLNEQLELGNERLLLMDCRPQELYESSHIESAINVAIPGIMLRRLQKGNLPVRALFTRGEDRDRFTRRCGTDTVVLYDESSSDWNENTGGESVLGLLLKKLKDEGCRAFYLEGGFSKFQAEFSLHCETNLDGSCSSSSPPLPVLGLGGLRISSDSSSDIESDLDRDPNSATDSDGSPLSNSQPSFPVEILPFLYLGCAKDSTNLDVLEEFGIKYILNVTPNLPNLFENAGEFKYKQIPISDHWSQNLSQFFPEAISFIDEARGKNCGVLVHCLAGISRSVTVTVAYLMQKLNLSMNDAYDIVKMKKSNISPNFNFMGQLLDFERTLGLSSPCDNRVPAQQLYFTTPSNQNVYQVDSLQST
Voltage-gated potassium channel subunit beta-2 (Rattus norvegicus), sequence (P62483 whole entry, looked up): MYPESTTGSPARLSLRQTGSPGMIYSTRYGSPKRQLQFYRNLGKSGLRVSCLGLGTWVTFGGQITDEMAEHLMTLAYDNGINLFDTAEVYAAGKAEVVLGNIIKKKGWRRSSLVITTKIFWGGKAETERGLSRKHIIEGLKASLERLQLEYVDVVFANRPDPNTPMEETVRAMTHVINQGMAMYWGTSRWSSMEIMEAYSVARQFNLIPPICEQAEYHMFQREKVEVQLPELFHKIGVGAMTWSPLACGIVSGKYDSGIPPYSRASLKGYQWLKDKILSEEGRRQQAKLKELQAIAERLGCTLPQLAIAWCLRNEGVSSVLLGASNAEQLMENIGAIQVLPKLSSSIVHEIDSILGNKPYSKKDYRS
Muscarinic acetylcholine receptor M4 (Homo sapiens), sequence (P08173 whole entry, looked up): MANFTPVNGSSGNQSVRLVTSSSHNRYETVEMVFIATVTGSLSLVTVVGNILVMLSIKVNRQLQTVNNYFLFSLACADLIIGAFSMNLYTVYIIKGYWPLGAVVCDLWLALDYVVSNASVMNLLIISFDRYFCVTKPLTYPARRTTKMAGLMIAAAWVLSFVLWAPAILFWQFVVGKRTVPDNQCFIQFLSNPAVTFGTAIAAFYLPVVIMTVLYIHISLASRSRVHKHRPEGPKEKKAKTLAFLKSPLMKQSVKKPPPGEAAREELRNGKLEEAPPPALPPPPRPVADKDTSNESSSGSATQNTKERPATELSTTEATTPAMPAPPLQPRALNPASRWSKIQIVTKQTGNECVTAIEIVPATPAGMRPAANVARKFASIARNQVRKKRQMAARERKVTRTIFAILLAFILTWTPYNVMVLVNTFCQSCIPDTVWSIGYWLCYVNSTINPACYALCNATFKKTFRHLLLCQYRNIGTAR

Usually inhibition stands for the change of the read-out against control, counted positive when it falls. Regarding `CC(C)OC(=O)c1c2nc3ccccc3nc2n2c1[nH]c(=O)c1ccccc12`, the cell count in test [1] was found to be 519. In addition, the inhibition in test [1] was 4% (inactive); in [2], -30.4% (inactive); in test [4] it was 16.5% (inactive); in [9], 6.9% (inactive). In addition, the nuclei count in test [2] came out at 96.9%. The z-score is 1.31 in [3] (setting [10]), -1.51 in test [3] (setting [11]) and -0.702 in test [3] (setting [12]). In addition, the fluorescence slope was -0.445 (inactive) in [5] and 0.069 (active) in [7]. Moreover, the NADPH fluorescence slope in [6] was 2e-05 (inactive). In addition, the call in test [8] was inactive.

For `COc1ccccc1NC(=O)CSc1nnc(-c2ccc(NC(C)=O)cc2)n1C`, the cell count in test [1] is 661. Moreover, the inhibition in test [1] was -6% (inactive); in test [2], -36.2% (inactive); in test [4], 12.8% (inactive); in [9], -1.17% (inactive). In [2], the nuclei count stood at 198%. Moreover, the z-score is -0.0402 in test [3] (setting [10]), -0.306 in [3] (setting [11]) and 0.506 in test [3] (setting [12]). Besides, the fluorescence slope was -0.46 (inactive) in [5] and 0.00538 (inactive) in test [7]. In test [6], the NADPH fluorescence slope was -0.000106 (inactive). For the same compound, the compound was called inactive in test [8].

Turning to `Cc1nc(N2CCN(C(=O)c3ccc(Cl)cc3)CC2)c(C#N)c2c1COC(C)(C)C2`, the cell count in test [1] was 522. The inhibition in test [1] is 8.1% (inactive); in test [2], 7% (inactive); in [4], 1.98% (inactive); in [9], 129% (active). Further, in [2], the nuclei count is 95.8%. Moreover, the values for the z-score in test [3] (setting [10]), in [3] (setting [11]) and in test [3] (setting [12]) were -0.225, -0.286 and 0.404, respectively. Besides, the fluorescence slope in [5] was -0.335 (inactive); in test [7], 0.00518 (inactive). The NADPH fluorescence slope in [6] is -2.3e-05 (inactive). Moreover, the outcome in test [8] was inactive.

For `Cc1cc(=O)oc(C)c1C(=O)n1nc(C)c2c1C[C@@H]1[C@H]2C1(C)C`, in test [1], the cell count is 553. Moreover, the inhibition in test [1] was -3.8% (inactive); in test [2], -44.9% (inactive); in test [4] it was 15.9% (inactive); in test [9], -9.72% (inactive). Also, the nuclei count in test [2] worked out at 176%. Moreover, the z-score in test [3] (setting [10]) was 0.489; in test [3] (setting [11]), 0.72; in test [3] (setting [12]) it was -1.17. Besides, the fluorescence slope was -0.403 (inactive) in test [5] and 0.00461 (inactive) in test [7]. Further, the NADPH fluorescence slope in test [6] was -3.7e-05 (inactive). Besides, the compound was classed as inactive in test [8].

In the case of `CN(CCCCCC(=O)/C=N/O)Cc1ccccc1`, the cell count in test [1] was 673. Also, the inhibition in [1] was -7.2% (inactive); in test [2] it was -29.9% (inactive); in test [4] it was -9.53% (inactive); in [9], 23.8% (inactive). Moreover, the nuclei count in [2] was 182%. The z-score is -0.259 in [3] (setting [10]), -0.553 in [3] (setting [11]) and -0.0581 in test [3] (setting [12]). Further, the fluorescence slope was -0.493 (inactive) in [5] and 0.00525 (inactive) in [7]. The NADPH fluorescence slope in test [6] was -9.8e-05 (inactive). Besides, the result in [8] was inactive.

As for `COC(=O)C(C)Sc1nc2c(c(=O)n(C)c(=O)n2C)n1CCC(C)C` (stereo unspecified), the cell count in test [1] turned out to be 630. Further, the inhibition in test [1] is 0.3% (inactive); in test [2], -5.5% (inactive); in test [4] it was 3.42% (inactive); in test [9], 4.36% (inactive). The compound further displayed a nuclei count in test [2] of 179%. The z-score in test [3] (setting [10]) is 0.304; in test [3] (setting [11]), -0.191; in test [3] (setting [12]), -1.37. Further, the results for the fluorescence slope in test [5] and in test [7] were -0.42 (inactive) and 0.00499 (inactive), respectively. Besides, the NADPH fluorescence slope in [6] is -1.8e-05 (inactive). Moreover, the compound was classed as inactive in test [8].

As to `CCOC(=O)C(O)(C1C(=O)CC(C)(C)CC1=O)C(F)(F)F` (stereo unspecified), the cell count in [1] came to 681. The inhibition in [1] was -12.6% (inactive); in test [2], -174% (inactive); in test [4] it was -9.53% (inactive); in [9], 3.71% (inactive). This compound also displayed a nuclei count in test [2] of 160%. For the same compound, the z-score was -0.979 in [3] (setting [10]), 0.326 in test [3] (setting [11]) and 3.57 in test [3] (setting [12]). Also, the values for the fluorescence slope in test [5] and in test [7] were -0.44 (inactive) and 0.00523 (inactive), respectively. Moreover, the NADPH fluorescence slope in test [6] was -4.6e-05 (inactive). For the same compound, the compound was called inactive in test [8].

These data come from PubChem BioAssay.
